A value given as a limit tells only on which side of the number the result lay.

The target in data set [1] is Cyclin-dependent kinase 2 (Homo sapiens, UniProt P24941). The data set can be described thus: Inhibition of CDK2.
The nature of data set [2]: Inhibition of PKA.
The target in data set [3] is T1, RAC-alpha serine/threonine-protein kinase (Homo sapiens, UniProt P31749). The data set can be described thus: Inhibition of AKT1-mediated PRAS40 phosphorylation in human U87MG cells after 1 hr in presence of 5% FBS by ELISA assay. The class given is cell-based, U-87MG ATCC. Summed up:
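U87MG cells kept in medium with 5% FBS; inhibitor added as threefold serial dilutions, 1 h incubation at 37 °C, then phospho-PRAS40 measured. Values are means ± SD, n ≥ 3.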
For orientation: An ELISA detects its analyte on a solid surface through an enzyme-linked reagent.

For data set [4], the target named is T1, RAC-alpha serine/threonine-protein kinase. Briefly: Inhibition of AKT1.
Data set [5] can be described thus: Clearance in rat. Format: ADME, organism-based. The conditions noted are these: in vivo.
The nature of data set [6]: Metabolic stability in human liver microsomes assessed as compound turnover. Format: ADME, Microsome. The following applies: read-out: Activity. (In general: Microsomes from liver hold many membrane-bound enzymes, among them those of drug oxidation.)
Data set [7] has as its system Liver microsomes. The data set can be described thus: Metabolic stability in rat liver microsome. Format: ADME.

T1 sequence (P31749 whole entry): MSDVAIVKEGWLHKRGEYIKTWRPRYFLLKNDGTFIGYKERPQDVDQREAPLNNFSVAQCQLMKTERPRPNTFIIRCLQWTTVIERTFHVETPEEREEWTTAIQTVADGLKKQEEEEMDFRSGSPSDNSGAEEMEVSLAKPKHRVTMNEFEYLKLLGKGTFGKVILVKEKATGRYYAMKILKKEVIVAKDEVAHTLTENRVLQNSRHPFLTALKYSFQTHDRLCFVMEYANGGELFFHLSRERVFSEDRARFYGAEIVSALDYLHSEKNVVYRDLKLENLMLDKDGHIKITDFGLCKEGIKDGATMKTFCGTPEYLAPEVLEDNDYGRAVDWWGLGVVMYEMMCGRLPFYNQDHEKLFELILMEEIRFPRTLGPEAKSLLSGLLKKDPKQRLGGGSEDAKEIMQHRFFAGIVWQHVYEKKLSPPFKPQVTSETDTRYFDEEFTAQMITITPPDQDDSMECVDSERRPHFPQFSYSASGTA

One may read the IC50 as the concentration at which inhibition is half-maximal. With `N[C@H](CNc1nnc(-c2ccc3cnccc3c2)s1)Cc1ccc(C(F)(F)F)cc1`, the figures for the IC50 in data set [1] and in data set [2] were 50 nM and 6 nM, respectively.

As for `N[C@H](CNc1nnc(-c2ccc3c(c2)CC(=O)N3)s1)Cc1ccc(C(F)(F)F)cc1`, the IC50 in data set [3] worked out at 300 nM; in data set [1], 190 nM; in data set [4], 20 nM; in data set [2] it was 170 nM.

`N[C@H](CNC(=O)c1ccc2cnccc2c1)Cc1ccc(C(F)(F)F)cc1`: the IC50 in data set [1] was more than 25000 nM; in data set [4], 3380 nM; in data set [2], 1560 nM.

In the case of `O=C(NC(c1ccc(Cl)c(Cl)c1)C1CCCNC1)c1ccc2cnccc2c1` (stereo not drawn), the IC50 in data set [1] amounted to 21000 nM; in data set [4], 20 nM.

Usually clearance stands for a measure of how efficiently the substance is removed, as volume per time. Consider `O=C(N[C@@H](c1ccc(Cl)c(Cl)c1)C1CNC1)c1ccc2cnccc2c1`, for which, in data set [5], the clearance is 173 mL/min/kg. The metabolised in data set [6] came out at 10.9%. For the same compound, the Stability in data set [7] is listed as 33.4%. For the same compound, the IC50 was found to be 240 nM in data set [3], 690 nM in data set [1], 7 nM in data set [4] and 10 nM in data set [2].

`O=C(N[C@H](c1ccc(Cl)c(Cl)c1)C1CNC1)c1ccc2cnccc2c1`: the figures for the IC50 in data set [1], in data set [4] and in data set [2] were 9800 nM, 110 nM and 30 nM, respectively.

For the compound `CC(C)CN1CCC([C@@H](NC(=O)c2ccc3cnccc3c2)c2ccc(Cl)c(Cl)c2)CC1`, the figures for the IC50 in data set [1], in data set [4] and in data set [2] were more than 25000 nM, 2140 nM and 2010 nM, respectively.

With `O=C(N[C@@H](c1ccc(Cl)c(Cl)c1)C1CCN(Cc2ccccc2)CC1)c1ccc2cnccc2c1`, the results for the IC50 in data set [1], in data set [4] and in data set [2] were more than 25000 nM, 240 nM and 390 nM, respectively.

Take `O=C(N[C@@H](c1ccc(Cl)c(Cl)c1)C1CCN(Cc2ccc(C(F)(F)F)cc2)CC1)c1ccc2cnccc2c1`: the IC50 in data set [1] is more than 25000 nM; in data set [4], 2300 nM; in data set [2], 980 nM.

As to `CN1CC([C@@H](NC(=O)c2ccc3cnccc3c2)c2ccc(Cl)c(Cl)c2)C1`, the IC50 in data set [1] is 360 nM; in data set [4], 7 nM; in data set [2] it was 10 nM.

Regarding `O=C(NC(c1ccc(Cl)c(Cl)c1)C1CCNC1)c1ccc2cnccc2c1` (mixture of isomers), the values for the IC50 in data set [1], in data set [4] and in data set [2] were more than 25000 nM, 30 nM and 10 nM, respectively.

Consider `O=C(NC(c1ccccc1)C1CCNCC1)c1ccc2cnccc2c1` (racemic), for which the values for the IC50 in data set [1], in data set [4] and in data set [2] were 19700 nM, 850 nM and 250 nM, respectively.

Turning to `O=C(NC(c1ccc2ccccc2c1)C1CCNCC1)c1ccc2cnccc2c1` (racemic), the IC50 in data set [1] was more than 25000 nM; in data set [4], 400 nM; in data set [2] it was 260 nM.

For the compound `O=C(NC(c1nccs1)C1CCNCC1)c1ccc2cnccc2c1` (racemic), the IC50 was more than 25000 nM in data set [1], 1570 nM in data set [4] and 1070 nM in data set [2].

For `COc1ccc(C(NC(=O)c2ccc3cnccc3c2)C2CCNCC2)cc1F` (racemic), the IC50 in data set [1] was more than 25000 nM; in data set [4], 1510 nM; in data set [2] it was 130 nM.

For `O=C(NC(c1ccc(F)c(F)c1)C1CCNCC1)c1ccc2cnccc2c1` (racemic), the results for the IC50 in data set [1], in data set [4] and in data set [2] were more than 25000 nM, 2680 nM and 160 nM, respectively.

As to `O=C(NC(c1ccc(Cl)c(-c2ccccc2)c1)C1CCNCC1)c1ccc2cnccc2c1` (racemic), the IC50 in data set [1] is more than 25000 nM; in data set [4], 200 nM; in data set [2] it was 220 nM.

On to `N#Cc1cc(C(NC(=O)c2ccc3cnccc3c2)C2CCNCC2)ccc1Cl` (racemic), for which the IC50 in data set [1] was more than 25000 nM; in data set [4] it was 80 nM; in data set [2], 160 nM.

In the case of `O=C(NC(c1cccc(Cl)c1)C1CCNCC1)c1ccc2cnccc2c1` (racemic), the IC50 in data set [1] is more than 25000 nM; in data set [4], 70 nM; in data set [2], 30 nM.

For `O=C(NC(c1ccc(Cl)cc1)C1CCNCC1)c1ccc2cnccc2c1` (racemic), the figures for the IC50 in data set [1], in data set [4] and in data set [2] were more than 25000 nM, 190 nM and 130 nM, respectively.

As to `O=C(NC(c1ccc(Cl)c(F)c1)C1CCNCC1)c1ccc2cnccc2c1` (racemic), the IC50 in data set [1] was more than 25000 nM; in data set [4] it was 40 nM.

With `O=C(NC(c1cccc(Cl)c1Cl)C1CCNCC1)c1ccc2cnccc2c1` (racemic), the results for the IC50 in data set [1], in data set [4] and in data set [2] were more than 25000 nM, 120 nM and 100 nM, respectively.

`O=C(NC(c1ccc(Cl)c(Cl)c1)C1CCNCC1)c1ccc2cnccc2c1` (racemic): the values for the IC50 in data set [1], in data set [4] and in data set [2] were more than 25000 nM, 40 nM and 50 nM, respectively.

Regarding `O=C(NC(c1cnc(Cl)c(Cl)c1)C1CCNCC1)c1ccc2cnccc2c1` (racemic), the IC50 in data set [1] was more than 25000 nM; in data set [4], 140 nM; in data set [2] it was 230 nM.

Regarding `O=C1Cc2cc(C(=O)NC(c3ccc(Cl)c(Cl)c3)C3CCNCC3)ccc2N1` (racemic), the IC50 in data set [4] stood at 350 nM; in data set [2], 1150 nM.

For the compound `O=C(NC(c1ccc(Cl)c(Cl)c1)C1CCNCC1)c1ccc2[nH]c(=O)oc2c1` (racemic), the IC50 in data set [4] turned out to be 460 nM; in data set [2], 13700 nM.

Consider `O=C(NC(c1ccc(Cl)c(Cl)c1)C1CCNCC1)c1ccc2[nH]ncc2c1` (racemic), for which the IC50 amounted to 250 nM in data set [4] and 290 nM in data set [2].

For `COc1cc2cnccc2cc1C(=O)NC(c1ccc(Cl)c(Cl)c1)C1CCNCC1` (racemic), the IC50 came out at 39 nM in data set [4] and 30 nM in data set [2].

As for `COc1ccc(-c2cc3cnccc3cc2C(=O)NC(c2ccc(Cl)c(Cl)c2)C2CCNCC2)cc1` (racemic), the IC50 in data set [4] worked out at 6850 nM; in data set [2] it was 670 nM.

On to `O=C(NC(c1ccc(Cl)c(Cl)c1)C1CCNCC1)c1ccc2cnc(F)cc2c1` (racemic), for which the clearance in data set [5] is 58.3 mL/min/kg. For the same compound, the metabolised in data set [6] came to 10%. In addition, in data set [7], the Stability turned out to be 15.9%. For the same compound, the 50% inhibitory concentration (IC50) in data set [3] was 390 nM; in data set [1], more than 25000 nM; in data set [4], 20 nM; in data set [2] it was 90 nM.

As to `O=C(NC(c1ccc(Cl)c(Cl)c1)C1CCNCC1)c1ccc2cnc(Cl)cc2c1` (racemic), half-maximal inhibition in data set [4] (IC50) required 140 nM.

Regarding `O=C(NC(c1ccc(Cl)c(Cl)c1)C1CCCCC1)c1ccc2cnccc2c1` (racemic), the IC50 in data set [1] is more than 25000 nM; in data set [4] it was 5800 nM; in data set [2], more than 25000 nM.

For `O=C(NC(c1cncnc1)c1ccc(Cl)c(Cl)c1)c1ccc2cnccc2c1` (racemic), the IC50 in data set [1] was more than 25000 nM; in data set [4], 12700 nM; in data set [2], 3410 nM.

Regarding `O=C(NC(c1ccncc1)c1ccc(Cl)c(Cl)c1)c1ccc2cnccc2c1` (racemic), the figures for the IC50 in data set [1], in data set [4] and in data set [2] were more than 25000 nM, 20400 nM and more than 25000 nM, respectively.

As to `O=C(NC(c1ccc(Cl)c(Cl)c1)C1CCNCC1)c1ccc2cnncc2c1` (single isomer, unassigned), the IC50 in data set [4] is 330 nM; in data set [2] it was 850 nM.
